# From ChEMBL document CHEMBL1212900, “Falcipain inhibitors: optimization studies of the 2-pyrimidinecarbonitrile lead series” (J Med Chem, 2010)
# Experiments:
# [1] = Inhibition of Plasmodium falciparum falcipain-2 expressed in Escherichia coli
# Summary of the method: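 Recombinant E. coli-expressed, refolded enzyme at 0.25 nM in 100 mM sodium acetate pH 5.5, 500 μM CHAPS, 10 mM DTT, DMSO ≤1%. Substrate H-D-Val-Leu-Arg-AFC at 30 μM final. Inhibitor dilutions mixed with substrate, enzyme added last; fluorescence followed 1 h at room temperature. IC50 from percent activity versus concentration.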
# Plasmodium falciparum = test: Antiplasmodial activity against Plasmodium falciparum W2 after 48 hrs; assay type: functional, organism-based; conditions: W2, 48 h
# Summary of the method: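 W2 P. falciparum grown in human erythrocytes, 2% hematocrit, RPMI with 10% human serum or 0.5% AlbuMAX II; sorbitol-synchronized. Serial dilutions from DMSO stocks added at ring stage for 48 h, medium and drug renewed at 24 h. Cells fixed in 1% formaldehyde, stained with YOYO-1, parasitemia counted by flow cytometry; IC50 from percent parasitemia versus untreated controls.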
# [2] = Inhibition of Plasmodium falciparum falcipain-3 expressed in Escherichia coli
# Summary of the method: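 Refolded recombinant enzyme from E. coli, 2 nM, in 100 mM sodium acetate pH 5.5 with 500 μM CHAPS and 10 mM DTT, DMSO up to 1%. H-D-Val-Leu-Arg-AFC at 150 μM final. Reaction started by enzyme addition; fluorescence monitored 1 h at room temperature. IC50 derived from percent activity plotted against inhibitor concentration.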
SMILES,IC50 [1] [nM],IC50 (Plasmodium falciparum) [nM],IC50 [2] [nM]
CC(C)CN(NC(=O)C(C)(C)c1ccc(OCCN2CCOCC2)cc1)c1nc(C#N)ncc1Br,3,802,13
CC(C)N(NC(=O)c1ccc(CN2CCN(C)CC2)cc1)c1nc(C#N)ncc1Br,29,401,1370
CCC(C)CN(NC(=O)c1ccc(CN2CCN(C)CC2)cc1)c1nc(C#N)ncc1Br (centres undefined),0.9,24,35
CN1CCN(Cc2ccc(C(=O)NN(CC3CCC3)c3nc(C#N)ncc3Br)cc2)CC1,3,438,111
CN1CCN(Cc2ccc(C(=O)NN(CCc3ccccc3)c3nc(C#N)ncc3Br)cc2)CC1,23,2180,105
CN1CCN(Cc2ccc(C(=O)NN(CC3CCOCC3)c3nc(C#N)ncc3Br)cc2)CC1,11,310,135
CCCC(C)CN(NC(=O)c1ccc(CN2CCN(C)CC2)cc1)c1nc(C#N)ncc1Br (centres undefined),2,272,52
CN1CCN(Cc2ccc(C(=O)NN(Cc3ccccc3)c3nc(C#N)ncc3Br)cc2)CC1,5,2370,335
CN1CCN(Cc2ccc(C(=O)NN(c3nc(C#N)ncc3Br)C3CCOCC3)cc2)CC1,0.9,59,17
CC(C)CN(NC(=O)c1ccc(OCCN2CCOCC2)cc1)c1nc(C#N)ncc1Br,3,622,145

# Stronger by IC50 [1], values ahead:
IC50 [1] [nM],IC50 (Plasmodium falciparum) [nM],IC50 [2] [nM],SMILES
< 0.5,17,5,CC(C)CN(NC(=O)c1ccc(-c2ccc(CN3CCN(C)CC3)cc2)o1)c1nc(C#N)ncc1Br
0.5,33,6,CN1CCN(Cc2ccc(C(=O)NN(CC3CCCC3)c3nc(C#N)ncc3Br)cc2)CC1
0.7,65,5,CC(C)CN(NC(=O)Cc1ccc(OCCN2CCOCC2)cc1)c1nc(C#N)ncc1Br
0.2,1530,53,CC(C)CN(NC(=O)c1ccc(N2CCOCC2)nc1)c1nc(C#N)ncc1Br
0.5,27,6,CN1CCN(Cc2ccc(C(=O)NN(c3nc(C#N)ncc3Br)C3CCCCC3)cc2)CC1
< 0.5,2,4,CC(C)CN(NC(=O)c1cncc(-c2cccc(CN3CCN(C)CC3)c2)c1)c1nc(C#N)ncc1Br
0.8,28,5,CC(C)CN(NC(=O)Cc1ccc(CN2CCN(C)CC2)cc1)c1nc(C#N)ncc1Br
< 0.5,28,26,CC(=O)N1CCC(N(NC(=O)c2ccc(CN3CCN(C)CC3)cc2)c2nc(C#N)ncc2Br)CC1
< 0.5,16,26,CC(C)CN(NC(=O)c1ccc(-c2ccc(CN3CCN(C)CC3)cc2)nc1)c1nc(C#N)ncc1Br
< 0.5,30,29,CC(C)CN(NC(=O)c1cc2cc(CN3CCN(C)CC3)ccc2o1)c1nc(C#N)ncc1Br
0.2,5,3,C[C@@H]1CCC[C@H]1N(NC(=O)c1ccc(CN2CCN(C)CC2)cc1)c1nc(C#N)ncc1Br
0.2,10,12,CC(C)CN(NC(=O)c1ccc(CN2CCN(C)CC2)s1)c1nc(C#N)ncc1Br
0.2,22,38,CC(C)CN(NC(=O)c1ccc(-c2cccc(CN3CCN(C)CC3)c2)nc1)c1nc(C#N)ncc1Br
